In ChEMBL document CHEMBL1145909, “Optically active mexiletine analogues as stereoselective blockers of voltage-gated Na(+) channels” (J Med Chem, 2003) one finds IC50, Ratio and Relative potency data, which are given here for three compounds.

Experiment [1] in a line: Half-maximal concentration producing a phasic block (cumulative sodium current reduction at 10 HZ stimulation frequency) in Rana esculenta muscle. In kind it is functional, tissue-based, Muscle tissue. The method, boiled down: (§1)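 Three-vaseline-gap voltage clamp on single fibers microdissected from the ventral branch of Rana esculenta semitendinosus. After 10 min equilibration, Na⁺ currents recorded at 10 °C from a holding potential of -100 mV. Compounds diluted daily from stocks in physiological/external solution, DMSO at most 0.2%. IC50 from a nonlinear least-squares fit of concentration-response curves; data as mean ± SEM.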

A short description of experiment [2]: Half-maximal concentration producing a tonic block (blocking sodium channels at resting conditions during infrequent depolarizing pulses) in Rana esculenta muscle. In kind it is functional, tissue-based, Muscle tissue. The method, boiled down:
as §1

The subject of experiment [3] is Pelophylax lessonae. Nature of the experiment: Ratio of the concentrations of tonic block to that of phasic block. In kind it is functional.
The subject of experiment [4] is Pelophylax lessonae. Nature of the experiment: Relative potency producing phasic block, relative to mexileitine.

Broadly, the IC50 is the midpoint of a concentration-inhibition curve. Read a low IC50 as higher potency. As for `Cc1cccc(C)c1OC[C@@H](C)N` [(R)-MEXILETINE], the IC50 in experiment [1] was 23 µM; in experiment [2] it was 54 µM. Besides, the Ratio in the experiment on Pelophylax lessonae [3] worked out at 2. Also, the Relative potency with Pelophylax lessonae [4] stood at 1.

Take `Cc1cccc(C)c1OC[C@H](C)N` [(S)-MEXILETINE]: the IC50 in experiment [1] amounted to 27 µM; in experiment [2] it was 114 µM. Also, the Ratio in the experiment with Pelophylax lessonae [3] was determined as 4. In addition, the Relative potency in the experiment with Pelophylax lessonae [4] worked out at 1.

`Cc1cccc(C)c1OCC(C)N` (stereo unspecified) [MEXILETINE]: the values for the IC50 in experiment [1] and in experiment [2] were 29 µM and 83 µM, respectively. The Ratio in the experiment on Pelophylax lessonae [3] stood at 3.
